Values after ≈ are worked out from the molar mass of the structure shown.
Key:
[1] = test system: Proteus vulgaris; assay: Antibacterial activity against Proteus vulgaris after 24 hrs by agar streak dilution method; type: functional
Procedure, shortened: (§1)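 MIC by agar streak dilution. Graded amounts of DMSO stock (100 μg/mL) were mixed into molten sterile nutrient agar and poured 4–5 mm deep. Serial concentrations spanned 3.12–100 µg/mL. Plates were inoculated with about 10⁵ CFU/mL of bacterial suspension and incubated at (37 ± 1) °C for 24 h. Each value is the mean of three independent experiments.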

[2] = test system: Escherichia coli; assay: Antibacterial activity against Escherichia coli after 24 hrs by agar streak dilution method; type: functional; procedure, shortened: as §1
[3] = test system: Klebsiella pneumoniae; assay: Antibacterial activity against Klebsiella pneumoniae […] after 24 hrs by agar streak dilution method; type: functional
[4] = test system: Candida albicans; assay: Antifungal activity against Candida albicans after 48 hrs by agar streak dilution method; type: functional
Procedure, shortened: (§2)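 Fungal MIC by agar streak dilution on Sabouraud dextrose agar, poured 4–5 mm deep. Compound from a DMSO stock (100 μg/mL) was incorporated at serial concentrations of 3.12–100 µg/mL. Plates were inoculated with about 10⁵ CFU/mL of suspension and incubated at (37 ± 1) °C for 48 h. Each value is the mean of three independent experiments.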

[5] = test system: Bacillus cereus; assay: Antibacterial activity against Bacillus cereus at 100 ug/disc after 24 hrs by disc diffusion method; type: functional; conditions: read-out: DIZ
Procedure, shortened: (§3)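 Paper disc diffusion on autoclaved Mueller-Hinton agar poured 5 mm deep. Agar was swab-inoculated with 10⁵ CFU/mL suspension (0.5 McFarland). Discs 6.25 mm across were soaked in compound solution in DMSO (3.12–100 µg/mL) and plates incubated 24 h at (37 ± 1) °C. Read-out was inhibition zone (mm). DMSO control disc; ciprofloxacin or ketoconazole reference, 100 µg/disc. Mean of three independent experiments.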

[6] = test system: Aspergillus clavatus; assay: Antifungal activity against Aspergillus clavatus at 100 ug/disc after 24 hrs by disc diffusion method; type: functional; conditions: read-out: DIZ; procedure, shortened: as §3
[7] = test system: Klebsiella pneumoniae; assay: Antibacterial activity against Klebsiella pneumoniae at 100 ug/disc after 24 hrs by disc diffusion method; type: functional; conditions: read-out: DIZ; procedure, shortened: as §3
[8] = test system: Staphylococcus aureus; assay: Antibacterial activity against Staphylococcus aureus after 24 hrs by agar streak dilution method; type: functional; procedure, shortened: as §1
[9] = test system: Aspergillus niger; assay: Antifungal activity against Aspergillus niger after 48 hrs by agar streak dilution method; type: functional; procedure, shortened: as §2
[10] = test system: Aspergillus fumigatus; assay: Antifungal activity against Aspergillus fumigatus at 100 ug/disc after 24 hrs by disc diffusion method; type: functional; conditions: read-out: DIZ; procedure, shortened: as §3
[11] = test system: Bacillus cereus; assay: Antibacterial activity against Bacillus cereus after 24 hrs by agar streak dilution method; type: functional; procedure, shortened: as §1
[12] = test system: Aspergillus niger; assay: Antifungal activity against Aspergillus niger at 100 ug/disc after 24 hrs by disc diffusion method; type: functional; conditions: read-out: DIZ; procedure, shortened: as §3
[13] = test system: Staphylococcus aureus; assay: Antibacterial activity against Staphylococcus aureus at 100 ug/disc after 24 hrs by disc diffusion method; type: functional; conditions: read-out: DIZ; procedure, shortened: as §3
[14] = test system: Salmonella typhi; assay: Antibacterial activity against Salmonella Typhi at 100 ug/disc after 24 hrs by disc diffusion method; type: functional, Salmonella enterica subsp. enterica serovar Typhi; conditions: Salmonella enterica, read-out: DIZ
Procedure, shortened: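 Paper disc diffusion on Mueller-Hinton agar poured 5 mm deep; 10⁵ CFU/mL suspension (0.5 McFarland) swabbed over surface. 6.25 mm filter paper discs soaked in compound in DMSO, incubated 24 h at (37 ± 1) °C; inhibition zone diameter in mm. DMSO disc as blank; ciprofloxacin 100 µg/disc as reference. Mean of three independent experiments.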

[15] = test system: Escherichia coli; assay: Antibacterial activity against Escherichia coli at 100 ug/disc after 24 hrs by disc diffusion method; type: functional; conditions: read-out: DIZ; procedure, shortened: as §3
[16] = test system: Shigella flexneri; assay: Antibacterial activity against Shigella flexneri after 24 hrs by agar streak dilution method; type: functional; procedure, shortened: as §1
[17] = test system: Proteus vulgaris; assay: Antibacterial activity against Proteus vulgaris at 100 ug/disc after 24 hrs by disc diffusion method; type: functional; conditions: read-out: DIZ; procedure, shortened: as §3
[18] = test system: Aspergillus fumigatus; assay: Antifungal activity against Aspergillus fumigatus after 48 hrs by agar streak dilution method; type: functional; procedure, shortened: as §2
[19] = test system: Salmonella typhi; assay: Antibacterial activity against Salmonella Typhi after 24 hrs by agar streak dilution method; type: functional, Salmonella enterica subsp. enterica serovar Typhi; conditions: Salmonella enterica
Procedure, shortened: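 Agar streak dilution: DMSO stock (100 µg/mL) graded into molten sterile nutrient agar, poured 4–5 mm deep and solidified. Plates carry serial dilutions spanning 3.12–100 µg/mL. Applied ~10⁵ CFU/mL suspension, then incubated 24 h at (37 ± 1) °C. MIC read as the lowest inhibitory concentration; each value is the mean of three independent experiments.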

[20] = test system: Pseudomonas aeruginosa; assay: Antibacterial activity against Pseudomonas aeruginosa at 100 ug/disc after 24 hrs by disc diffusion method; type: functional; conditions: read-out: DIZ; procedure, shortened: as §3
[21] = test system: Aspergillus clavatus; assay: Antifungal activity against Aspergillus clavatus after 48 hrs by agar streak dilution method; type: functional; procedure, shortened: as §2
[22] = test system: Pseudomonas aeruginosa; assay: Antibacterial activity against Pseudomonas aeruginosa […] after 24 hrs by agar streak dilution method; type: functional
[23] = test system: Candida albicans; assay: Antifungal activity against Candida albicans at 100 ug/disc after 24 hrs by disc diffusion method; type: functional; conditions: read-out: DIZ; procedure, shortened: as §3
[24] = test system: Shigella flexneri; assay: Antibacterial activity against Shigella flexneri at 100 ug/disc after 24 hrs by disc diffusion method; type: functional; conditions: read-out: DIZ; procedure, shortened: as §3

Structure (SMILES) | MIC [1] | MIC [3] | MIC [4] | zone of inhibition at 100 µg/disc [5] | zone of inhibition at 100 µg/disc [6] | zone of inhibition at 100 µg/disc [7] | MIC [8] | MIC [9] | zone of inhibition at 100 µg/disc [10] | MIC [11] | zone of inhibition at 100 µg/disc [12] | zone of inhibition at 100 µg/disc [13] | zone of inhibition at 100 µg/disc [14] | zone of inhibition at 100 µg/disc [15] | MIC [16] | zone of inhibition at 100 µg/disc [17] | MIC [18] | MIC [19] | zone of inhibition at 100 µg/disc [20] | MIC [21] | other results
CCN1CCN(CC2SC(c3ccccc3)N(c3ccc(Nc4nc(Oc5cc(=O)n(C)c6ccccc56)nc(N(C)C)n4)cc3)C2=O)CC1 (stereo not drawn) | 100 µg/mL (≈ 145 µM) | 100 µg/mL (≈ 145 µM) | 100 µg/mL (≈ 145 µM) | 16 mm | < 10 mm | < 10 mm | 100 µg/mL (≈ 145 µM) | 100 µg/mL (≈ 145 µM) | < 10 mm | 100 µg/mL (≈ 145 µM) | 12 mm | 14 mm | 16 mm | 22 mm | 100 µg/mL (≈ 145 µM) | 15 mm | 100 µg/mL (≈ 145 µM) | 50 µg/mL (≈ 72.3 µM) | 13 mm | 100 µg/mL (≈ 145 µM) | MIC [2]: 25 µg/mL (≈ 36.1 µM); MIC [22]: 100 µg/mL (≈ 145 µM); zone of inhibition at 100 µg/disc [23]: 14 mm; zone of inhibition at 100 µg/disc [24]: 12 mm
CCN1CCN(CC2SC(c3ccc(Cl)cc3Cl)N(c3ccc(Nc4nc(Oc5cc(=O)n(C)c6ccccc56)nc(N(C)C)n4)cc3)C2=O)CC1 (stereo not drawn) | 12.5 µg/mL (≈ 16.4 µM) | 25 µg/mL (≈ 32.9 µM) | 12.5 µg/mL (≈ 16.4 µM) | 19 mm | 25 mm | 23 mm | 6.25 µg/mL (≈ 8.22 µM) | 6.25 µg/mL (≈ 8.22 µM) | 17 mm | 12.5 µg/mL (≈ 16.4 µM) | 28 mm | 25 mm | 15 mm | 24 mm | 6.25 µg/mL (≈ 8.22 µM) | 20 mm | 25 µg/mL (≈ 32.9 µM) | 50 µg/mL (≈ 65.7 µM) | 21 mm | 12.5 µg/mL (≈ 16.4 µM) | MIC [2]: 12.5 µg/mL (≈ 16.4 µM); MIC [22]: 25 µg/mL (≈ 32.9 µM); zone of inhibition at 100 µg/disc [23]: 28 mm; zone of inhibition at 100 µg/disc [24]: 26 mm
CCN1CCN(CC2SC(c3ccc(Cl)c(Cl)c3)N(c3ccc(Nc4nc(Oc5cc(=O)n(C)c6ccccc56)nc(N(C)C)n4)cc3)C2=O)CC1 (stereo not drawn) | 25 µg/mL (≈ 32.9 µM) | 12.5 µg/mL (≈ 16.4 µM) | 25 µg/mL (≈ 32.9 µM) | 17 mm | 19 mm | 19 mm | 25 µg/mL (≈ 32.9 µM) | 25 µg/mL (≈ 32.9 µM) | 16 mm | 12.5 µg/mL (≈ 16.4 µM) | 21 mm | 15 mm | 12 mm | 17 mm | 12.5 µg/mL (≈ 16.4 µM) | 19 mm | 50 µg/mL (≈ 65.7 µM) | 50 µg/mL (≈ 65.7 µM) | 23 mm | 50 µg/mL (≈ 65.7 µM) | MIC [2]: 25 µg/mL (≈ 32.9 µM); MIC [22]: 25 µg/mL (≈ 32.9 µM); zone of inhibition at 100 µg/disc [23]: 23 mm; zone of inhibition at 100 µg/disc [24]: 22 mm
CCN1CCN(CC2SC(c3ccc(C)cc3)N(c3ccc(Nc4nc(Oc5cc(=O)n(C)c6ccccc56)nc(N(C)C)n4)cc3)C2=O)CC1 (stereo not drawn) | 6.25 µg/mL (≈ 8.85 µM) | 50 µg/mL (≈ 70.8 µM) | 50 µg/mL (≈ 70.8 µM) | 24 mm | 26 mm | 24 mm | 50 µg/mL (≈ 70.8 µM) | 100 µg/mL (≈ 142 µM) | 24 mm | 50 µg/mL (≈ 70.8 µM) | 21 mm | 26 mm | 23 mm | 24 mm | 50 µg/mL (≈ 70.8 µM) | 27 mm | 50 µg/mL (≈ 70.8 µM) | 50 µg/mL (≈ 70.8 µM) | 26 mm | 25 µg/mL (≈ 35.4 µM) | MIC [2]: 25 µg/mL (≈ 35.4 µM); MIC [22]: 6.25 µg/mL (≈ 8.85 µM); zone of inhibition at 100 µg/disc [23]: 23 mm; zone of inhibition at 100 µg/disc [24]: 24 mm
CCN1CCN(CC2SC(c3ccc(F)cc3)N(c3ccc(Nc4nc(Oc5cc(=O)n(C)c6ccccc56)nc(N(C)C)n4)cc3)C2=O)CC1 (stereo not drawn) | 25 µg/mL (≈ 35.2 µM) | 25 µg/mL (≈ 35.2 µM) | 25 µg/mL (≈ 35.2 µM) | 28 mm | 25 mm | 25 mm | 6.25 µg/mL (≈ 8.8 µM) | 12.5 µg/mL (≈ 17.6 µM) | 28 mm | 6.25 µg/mL (≈ 8.8 µM) | 26 mm | 27 mm | 27 mm | 28 mm | 25 µg/mL (≈ 35.2 µM) | 22 mm | 12.5 µg/mL (≈ 17.6 µM) | 6.25 µg/mL (≈ 8.8 µM) | 25 mm | 25 µg/mL (≈ 35.2 µM) | MIC [2]: 6.25 µg/mL (≈ 8.8 µM); MIC [22]: 12.5 µg/mL (≈ 17.6 µM); zone of inhibition at 100 µg/disc [23]: 25 mm; zone of inhibition at 100 µg/disc [24]: 19 mm
O=C(O)c1cn(C2CC2)c2cc(N3CCNCC3)c(F)cc2c1=O [CIPROFLOXACIN] | 1 µg/mL (≈ 3.02 µM) | 1 µg/mL (≈ 3.02 µM) | – | 31 mm | – | 33 mm | 1 µg/mL (≈ 3.02 µM) | – | – | 1 µg/mL (≈ 3.02 µM) | – | 30 mm | 30 mm | 32 mm | ≤ 3 µg/mL | 31 mm | – | 1 µg/mL (≈ 3.02 µM) | 33 mm | – | MIC [22]: 1 µg/mL (≈ 3.02 µM); zone of inhibition at 100 µg/disc [24]: 32 mm
CC(=O)N1CCN(c2ccc(OCC3COC(Cn4ccnc4)(c4ccc(Cl)cc4Cl)O3)cc2)CC1 (stereo not drawn) [KETOCONAZOLE] | – | – | 1 µg/mL (≈ 1.88 µM) | – | 31 mm | – | – | ≤ 3 µg/mL | 29 mm | – | 30 mm | – | – | – | – | – | 1 µg/mL (≈ 1.88 µM) | – | – | 1 µg/mL (≈ 1.88 µM) | zone of inhibition at 100 µg/disc [23]: 33 mm

From ChEMBL document CHEMBL1933017, “Synthesis and biological evaluation of some thiazolidinones as antimicrobial agents” (2012)
